ChEMBL document CHEMBL1121632, “Oxime and dithiolane derivatives of 5-formyl-2'-deoxyuridine and their 5'-phosphates: antiviral effects and thymidylate synthetase inhibition” (J Med Chem, 1980)
Converted amounts (≈) assume the structure as drawn.

Experiments:
[1] = Concentration required to reduce HSV-1 F virus induced cytogenicity in primary rabbit kidney (PRK); format: functional; conditions: Oryctolagus cuniculus; read-out: ID50 (the source's name)
[2] = Concentration required to reduce [1,2-H]dUrd incorporation into DNA in primary rabbit kidney (PRK); format: functional; conditions: Oryctolagus cuniculus; read-out: ID50 (the source's name)
How it was run: (§1)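 PRK cell cultures (10^5 cells per well) were pulsed with 2'-deoxy[1',2'-3H]uridine (42 Ci/mmol) at 0.25 μCi, or 6 pmol, per well. Compound concentration cutting label incorporation into cellular DNA by 50% was taken as ID50.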

[3] = Concentration required to reduce virus HSV-2G induced cytogenicity in primary rabbit kidney (PRK); format: functional; conditions: Oryctolagus cuniculus; read-out: ID50 (the source's name)
[4] = Ratio of ID50 for [Me-H]dThd to ID50 for [1,2-H]dUrd; format: functional
How it was run: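 The ratio is the ID50 for [Me-3H]dThd incorporation divided by the ID50 for [1',2'-3H]dUrd incorporation into PRK cell DNA. Each ID50 is the concentration giving 50% reduction of incorporation. The ratio is treated as a parameter for selective in vivo thymidylate synthetase inhibition.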

[5] = Concentration required to reduce HSV-2 Lyons virus induced cytogenicity in primary rabbit kidney (PRK); format: functional; conditions: Oryctolagus cuniculus; read-out: ID50 (the source's name)
[6] = Concentration required to reduce [Me-H]dThd incorporation into DNA in primary rabbit kidney (PRK); format: functional; conditions: Oryctolagus cuniculus, read-out: ID50 (the source's name)
How it was run: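 [methyl-3H]dThd incorporation into DNA of primary rabbit kidney cell cultures was measured with test compound present. ID50 is the concentration reducing dThd incorporation into DNA by 50%.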

[7] = Minimum Cytotoxic concentration in primary rabbit kidney (PRK); format: tissue-based, Oryctolagus cuniculus; conditions: primary rabbit kidney (PRK) cells
How it was run: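 Primary rabbit kidney cell cultures, the same cells used for the virus cytopathogenicity assays, were exposed to the compound. Cytotoxicity was read as the lowest concentration causing a microscopically visible change in cell morphology.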

[8] = Concentration required to reduce HSV-1 KOS virus induced cytogenicity in primary rabbit kidney (PRK); format: functional; conditions: Oryctolagus cuniculus; read-out: ID50 (the source's name)
[9] = Concentration required to reduce HV2 196 virus induced cytogenicity in primary rabbit kidney (PRK); format: functional; conditions: Oryctolagus cuniculus; read-out: ID50 (the source's name)
[10] = Concentration required to reduce HSV-1 McIntyre virus induced cytogenicity in primary rabbit kidney (PRK); format: functional; conditions: Oryctolagus cuniculus, read-out: ID50 (the source's name)
[11] = Concentration required to reduce vaccinia virus induced cytogenicity in primary rabbit kidney (PRK); format: functional; conditions: Oryctolagus cuniculus; read-out: ID50 (the source's name)
[12] = Concentration required to reduce [1,2-H]dUrd incorporation into DNA in n primary rabbit kidney (PRK); format: functional; conditions: Oryctolagus cuniculus; read-out: ID50 (the source's name); how it was run: as §1
[13] = Concentration required to reduce HSV-1 F virus induced cytogenicity in primary rabbit kidney (PRK); Range is 1-2; format: functional; conditions: Oryctolagus cuniculus; read-out: ID50 (the source's name)
[14] = Concentration required to reduce HV2 196 virus induced cytogenicity in primary rabbit kidney (PRK); Range is 1-4; format: functional; conditions: Oryctolagus cuniculus; read-out: ID50 (the source's name)
[15] = Concentration required to reduce HSV-1 KOS virus induced cytogenicity in primary rabbit kidney (PRK); Range is 1-2; format: functional; conditions: Oryctolagus cuniculus; read-out: ID50 (the source's name)
[16] = Concentration required to reduce HSV-2 Lyons virus induced cytogenicity in primary rabbit kidney (PRK); Range is 2-4; format: functional; conditions: Oryctolagus cuniculus; read-out: ID50 (the source's name)
[17] = Concentration required to reduce virus HSV-2G induced cytogenicity in primary rabbit kidney (PRK); Range is 1-2; format: functional; conditions: Oryctolagus cuniculus; read-out: ID50 (the source's name)
[18] = Concentration required to reduce vaccinia virus induced cytogenicity in primary rabbit kidney (PRK); Range is 0.1-0.2; format: functional; conditions: Oryctolagus cuniculus; read-out: ID50 (the source's name)

Compound: O=c1[nH]c(=O)n([C@H]2C[C@H](O)[C@@H](CO)O2)cc1/C=N/O
- IC50 [1]: 1 µg/mL (≈ 3.69 µM)
- IC50 [2]: 7.5 µg/mL (≈ 27.7 µM)
- IC50 [3]: 7 µg/mL (≈ 25.8 µM)
- Ratio [4]: 40
- IC50 [5]: 20 µg/mL (≈ 73.7 µM)
- IC50 [6]: 300 µg/mL (≈ 1110 µM)
- MCC [7]: 100 µg/mL
- IC50 [8]: 0.7 µg/mL (≈ 2.58 µM)
- IC50 [9]: 20 µg/mL (≈ 73.7 µM)
- IC50 [10]: 0.7 µg/mL (≈ 2.58 µM)
- IC50 [11]: 10 µg/mL (≈ 36.9 µM)

Compound: O=c1[nH]c(=O)n([C@H]2C[C@H](O)[C@@H](CO)O2)cc1C1SCCS1
- IC50 [1]: 150 µg/mL (≈ 451 µM)
- IC50 [3]: 200 µg/mL (≈ 602 µM)
- Ratio [4]: 1
- IC50 [5]: > 400 µg/mL
- IC50 [6]: 100 µg/mL (≈ 301 µM)
- MCC [7]: > 400 µg/mL
- IC50 [8]: 300 µg/mL (≈ 903 µM)
- IC50 [9]: 300 µg/mL (≈ 903 µM)
- IC50 [12]: 100 µg/mL (≈ 301 µM)
- IC50 [10]: 300 µg/mL (≈ 903 µM)
- IC50 [11]: 200 µg/mL (≈ 602 µM)

Compound: O=Cc1cn([C@H]2C[C@H](O)[C@@H](CO)O2)c(=O)[nH]c1=O
- IC50 [13]: 1 µg/mL (≈ 3.9 µM)
- IC50 [14]: 1 µg/mL (≈ 3.9 µM)
- IC50 [2]: 0.2 µg/mL (≈ 0.781 µM)
- Ratio [4]: 375
- IC50 [15]: 1 µg/mL (≈ 3.9 µM)
- IC50 [6]: 75 µg/mL (≈ 293 µM)
- MCC [7]: 4 µg/mL
- IC50 [16]: 2 µg/mL (≈ 7.81 µM)
- IC50 [17]: 1 µg/mL (≈ 3.9 µM)
- IC50 [18]: 0.1 µg/mL (≈ 0.39 µM)
- IC50 [10]: 0.7 µg/mL (≈ 2.73 µM)
